Assay [1] has as its system Rattus norvegicus. As to the kind of experiment: Hypotensive activity in normotensive Wistar rat assessed as systolic blood pressure at 5 mg/kg, iv after 5 mins (Rvb=138 +/- 0.9 mmHg). The class given is functional, Artery.
Assay [2] concerns Rattus norvegicus. The assay can be described thus: Hypotensive activity in normotensive Wistar rat assessed as systolic blood pressure at 5 mg/kg, iv after 60 mins (Rvb=138 +/- 0.9 mmHg). The class given is functional, Artery.
In assay [3] the test system is Rattus norvegicus. As to the kind of experiment: Hypotensive activity in normotensive Wistar rat assessed as systolic blood pressure at 5 mg/kg, iv after 10 mins (Rvb=138 +/- 0.9 mmHg). The class given is functional, Artery.
The subject of assay [4] is Rattus norvegicus. The assay can be described thus: Hypotensive activity in normotensive Wistar rat assessed as diastolic blood pressure at 5 mg/kg, iv after 10 mins (Rvb=119 +/- 1.2 mmHg). The class given is functional, Artery.
The test system of assay [5] is Rattus norvegicus. The assay can be described thus: Hypotensive activity in normotensive Wistar rat assessed as diastolic blood pressure at 2.5 mg/kg, iv after 5 mins (Rvb=107.2 +/- 7.3 mmHg). The class given is functional, Artery.
Assay [6] deals with Rattus norvegicus. As to the kind of experiment: Hypotensive activity in normotensive Wistar rat assessed as systolic blood pressure at 2.5 mg/kg, iv after 60 mins (Rvb=125.6 +/- 7.6 mmHg). The class given is functional, Artery.
For assay [7], the system named is Rattus norvegicus. As to the kind of experiment: Hypotensive activity in normotensive Wistar rat assessed as systolic blood pressure at 2.5 mg/kg, iv after 5 mins (Rvb=125.6 +/- 7.6 mmHg). The class given is functional, Artery.
Assay [8] relates to Rattus norvegicus. As to the kind of experiment: Hypotensive activity in normotensive Wistar rat assessed as diastolic blood pressure at 5 mg/kg, iv after 5 mins (Rvb=125.5 +/- 0.6 mmHg). The class given is functional, Artery.
In assay [9] the test system is Rattus norvegicus. As to the kind of experiment: Hypotensive activity in normotensive Wistar rat assessed as systolic blood pressure at 5 mg/kg, iv after 60 mins (Rvb=140.5 +/- 1.1 mmHg). The class given is functional, Artery.
Assay [10] deals with Rattus norvegicus. As to the kind of experiment: Hypotensive activity in normotensive Wistar rat assessed as diastolic blood pressure at 5 mg/kg, iv after 20 mins (Rvb=125.5 +/- 0.6 mmHg). The class given is functional, Artery.
Assay [11] relates to Rattus norvegicus. As to the kind of experiment: Hypotensive activity in normotensive Wistar rat assessed as diastolic blood pressure at 5 mg/kg, iv after 30 mins (Rvb=126 +/- 4.6 mmHg). The class given is functional, Artery.
Assay [12] has as its system Rattus norvegicus. As to the kind of experiment: Hypotensive activity in normotensive Wistar rat assessed as diastolic blood pressure at 5 mg/kg, iv after 20 mins (Rvb=126 +/- 4.6 mmHg). The class given is functional, Artery.
For assay [13], the system named is Rattus norvegicus. As to the kind of experiment: Hypotensive activity in normotensive Wistar rat assessed as systolic blood pressure at 5 mg/kg, iv after 30 mins (Rvb=141.3 +/- 6.4 mmHg). The class given is functional, Artery.
Assay [14] has as its system Rattus norvegicus. The assay can be described thus: Hypotensive activity in normotensive Wistar rat assessed as diastolic blood pressure at 5 mg/kg, iv after 5 mins (Rvb=126 +/- 4.6 mmHg). The class given is functional, Artery.
In assay [15] the test system is Rattus norvegicus. The assay can be described thus: Hypotensive activity in normotensive Wistar rat assessed as diastolic blood pressure at 5 mg/kg, iv after 60 mins (Rvb=120 +/- 1.7 mmHg). The class given is functional, Artery.
Assay [16] concerns Rattus norvegicus. The assay can be described thus: Hypotensive activity in normotensive Wistar rat assessed as systolic blood pressure at 5 mg/kg, iv after 10 mins (Rvb=139 +/- 0.6 mmHg). The class given is functional, Artery.
In assay [17] the test system is Rattus norvegicus. As to the kind of experiment: Hypotensive activity in normotensive Wistar rat assessed as diastolic blood pressure at 5 mg/kg, iv after 30 mins (Rvb=120 +/- 1.7 mmHg). The class given is functional, Artery.
In assay [18] the test system is Rattus norvegicus. The assay can be described thus: Hypotensive activity in normotensive Wistar rat assessed as diastolic blood pressure at 5 mg/kg, iv after 5 mins (Rvb=120 +/- 1.7 mmHg). The class given is functional, Artery.
Assay [19] deals with Rattus norvegicus. The assay can be described thus: Hypotensive activity in normotensive Wistar rat assessed as diastolic blood pressure at 5 mg/kg, iv after 10 mins (Rvb=120 +/- 1.7 mmHg). The class given is functional, Artery.
Assay [20] relates to Rattus norvegicus. As to the kind of experiment: Hypotensive activity in normotensive Wistar rat assessed as diastolic blood pressure at 5 mg/kg, iv after 20 mins (Rvb=120 +/- 1.7 mmHg). The class given is functional, Artery.
Assay [21] deals with Rattus norvegicus. The assay can be described thus: Hypotensive activity in normotensive Wistar rat assessed as systolic blood pressure at 5 mg/kg, iv after 5 mins (Rvb=139 +/- 0.6 mmHg). The class given is functional, Artery.
The subject of assay [22] is Rattus norvegicus. As to the kind of experiment: Hypotensive activity in normotensive Wistar rat assessed as systolic blood pressure at 5 mg/kg, iv after 5 mins (Rvb=142.5 +/- 3.6 mmHg). The class given is functional, Artery.
Assay [23] concerns Rattus norvegicus. As to the kind of experiment: Hypotensive activity in normotensive Wistar rat assessed as systolic blood pressure at 5 mg/kg, iv after 10 mins (Rvb=142.5 +/- 3.6 mmHg). The class given is functional, Artery.
The subject of assay [24] is Rattus norvegicus. The assay can be described thus: Hypotensive activity in normotensive Wistar rat assessed as diastolic blood pressure at 5 mg/kg, iv after 60 mins (Rvb=127 +/- 8.1 mmHg). The class given is functional, Artery.
For assay [25], the system named is Rattus norvegicus. As to the kind of experiment: Hypotensive activity in normotensive Wistar rat assessed as systolic blood pressure at 5 mg/kg, iv after 20 mins (Rvb=142.5 +/- 3.6 mmHg). The class given is functional, Artery.
Assay [26] concerns Alpha-1B adrenergic receptor (Cavia porcellus). As to the kind of experiment: Antagonist activity at Alpha-1B adrenoceptor in guinea pig spleen assessed as inhibition of noradrenaline-induced contraction after 30 mins.
Assay [27] relates to Rattus norvegicus. The assay can be described thus: Hypotensive activity in normotensive Wistar rat assessed as systolic blood pressure at 5 mg/kg, iv after 30 mins (Rvb=142.5 +/- 3.6 mmHg). The class given is functional, Artery.
For a further assay, the target named is Guinea pig spleen α1B (Cavia porcellus, UniProt H0WBQ9). The assay can be described thus: Antagonist activity at Alpha-1B adrenoceptor in guinea pig spleen assessed as inhibition of noradrenaline-induced contraction after 30 mins. As to conditions: read-out: pA2 (converted). The class given is functional, tissue-based. Put shortly:
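Guinea-pig spleen strips equilibrated 100 min with repeated noradrenaline stimulation and washout. Two cumulative noradrenaline concentration–response curves were run 60 min apart, before and after a 30 min antagonist incubation, with propranolol present throughout to block β-adrenoceptors. Contraction was expressed as % of the first-curve maximum. EC50 was fitted by non-linear regression, and Schild analysis of concentration ratios gave pA2. n ≥ 5.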

The subject of assay [28] is Rattus norvegicus. The assay can be described thus: Hypotensive activity in normotensive Wistar rat assessed as diastolic blood pressure at 5 mg/kg, iv after 30 mins (Rvb=127 +/- 8.1 mmHg). The class given is functional, Artery.

The source of these data is ChEMBL document CHEMBL1154048, “Design, synthesis and pharmacological evaluation of new 1-[3-(4-arylpiperazin-1-yl)-2-hydroxy-propyl]-3,3-diphenylpyrrolidin-2-one derivatives with antiarrhythmic, antihypertensive, and alpha-adrenolytic activity” (Eur J Med Chem, 2009).

`Cl.Cl.O=C1N(CC(O)CN2CCN(c3ccccc3C(F)(F)F)CC2)CCC1(c1ccccc1)c1ccccc1` (centres undefined): the Activity came out at 126 mmHg in the assay on Rattus norvegicus [1], 111 mmHg in the assay on Rattus norvegicus [2], 122 mmHg with Rattus norvegicus [3] and 106.5 mmHg with Rattus norvegicus [4].

As for `COc1ccc(N2CCN(CC(O)CN3CCC(c4ccccc4)(c4ccccc4)C3=O)CC2)cc1.Cl.Cl` (centres undefined), the Activity is recorded as 107 mmHg in the assay with Rattus norvegicus [5], 105.8 mmHg in the assay with Rattus norvegicus [6] and 126.6 mmHg in the assay with Rattus norvegicus [7].

`Cl.Cl.O=C1N(CC(O)CN2CCN(c3ccccc3)CC2)CCC1(c1ccccc1)c1ccccc1` (centres undefined): the Activity was found to be 119 mmHg in the assay on Rattus norvegicus [8], 126.5 mmHg with Rattus norvegicus [9] and 116.5 mmHg in the assay on Rattus norvegicus [10].

On to `Cc1ccccc1N1CCN(CC(O)CN2CCC(c3ccccc3)(c3ccccc3)C2=O)CC1.Cl.Cl` (centres undefined), for which the Activity with Rattus norvegicus [11] turned out to be 117.7 mmHg; in the assay with Rattus norvegicus [12] it was 119.7 mmHg; in the assay with Rattus norvegicus [13], 133 mmHg; in the assay with Rattus norvegicus [14], 116.7 mmHg.

Regarding `COc1ccccc1N1CCN(CC(O)CN2CCC(c3ccccc3)(c3ccccc3)C2=O)CC1.Cl.Cl` (centres undefined), the Activity was 98 mmHg in the assay with Rattus norvegicus [15]; 122 mmHg in the assay with Rattus norvegicus [16]; 102.5 mmHg in the assay on Rattus norvegicus [17]; 109 mmHg in the assay on Rattus norvegicus [18]; 107.5 mmHg with Rattus norvegicus [19]; 104 mmHg in the assay on Rattus norvegicus [20]. For the same molecule, in the assay on Rattus norvegicus [21], the Activity came out at 125 mmHg.

As to `CCOc1ccccc1N1CCN(CC(O)CN2CCC(c3ccccc3)(c3ccccc3)C2=O)CC1.Cl.Cl` (centres undefined), the Activity with Rattus norvegicus [22] is 130 mmHg; in the assay with Rattus norvegicus [23], 118 mmHg; in the assay on Rattus norvegicus [24], 95.5 mmHg; in the assay with Rattus norvegicus [25] it was 111 mmHg; in [26], “Dose-dependent effect”; in the assay with Rattus norvegicus [27], 113.5 mmHg. Besides, in the assay on Rattus norvegicus [28], the Activity was determined as 96 mmHg. The Kb on Guinea pig spleen α1B was 281 nM.
